# Calls of active or inactive are those of the source. The calls are words filed in the database; no cut-off is given here.
# Legend:
# Mus musculus [1] = experiment: Neuroprotective activity against lesioned C57BL/6 mouse model of Parkinson's disease assessed as increase in number of TH positive cells at 100 mg/kg , po administered for 2 week […] by Immuno histochemistry assays; settings: time 2 weeks
# PC-12 [2] = experiment: Inhibition of H2O2-induced reactive oxygen species production in rat PC-12 cells assessed as ROS accumulation at 100 uM measured after pretreated for 24 hrs followed by H2O2 challenge and measured after 24 hrs by DCFH-DA probe based flow cytometry; assay type: functional, cell-based
# In short: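 PC12 cells seeded 1 × 10⁴/well, pretreated 24 h with 12.5–100 µM compound, then 300 µM H2O2 for 24 h. Rinsed, loaded with DCFH-DA (1:1000 in serum-free medium) 15 min at room temperature in the dark, washed; fluorescence read by microscopy, plate reader ([…]) and flow cytometry; three independent experiments.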
# PC-12 [3] = experiment: Cytoprotection activity against H2O2-induced rat PC12-shNT cell assessed as cell viability at 12.5 to 100 uM pretreated for 24 hrs followed by H2O2 challenge and measured after 24 hrs by MTT assay; assay type: functional, cell-based; settings: dose 12.5-100 µM, time 48.0 hrs
# In short: (§1)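 PC12 lines made by lentiviral shRNA against rat Nrf2 (shNrf2-2) or scrambled control (shNT), selected with 0.5 mg/mL G418, knockdown confirmed by Western blot. Pretreated 24 h with 12.5, 25.0, 50.0 or 100 µM compound, then H2O2 for 24 h; viability by MTT; mean ± SD, three independent experiments.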
# Mus musculus [4] = experiment: Neuroprotective activity in lesioned C57BL/6 mouse model of Parkinson's disease assessed as assessed as reduction in climbing down time at 100 mg/kg, po administered for 2 week before MPTP stimulation by pole test; assay type: functional; settings: C57BL/6, po, 336 h, time 2 weeks
# In short: (§2)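 Male 10-week-old C57BL/6 mice (20–23 g), n = 6/group. Prophylactic: oral compound (50 or 100 mg/kg in saline) 2 weeks, then MPTP-HCl 25 mg/kg i.p. in week 3. Therapeutic: MPTP-HCl 25 mg/kg i.p. 1 week, then oral 100 mg/kg 2 weeks. Saline vehicle. Pole/rotarod training last 3 days; TH immunohistochemistry on SNpc and striatum.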
# Mus musculus [5] = experiment: Neuroprotective activity against lesioned C57BL/6 mouse model of Parkinson's disease assessed as upregulation of Nrf2 in SNpc and striatum area at 100 mg/kg , po administered for 2 week before MPTP stimulation by Immuno histochemistry assays; assay type: functional, organism-based; settings: Brain, time 2.0 weeks
# In short: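 Prophylactic regimen in male C57BL/6 mice (n = 6): oral compound 100 mg/kg in saline 2 weeks, then MPTP-HCl 25 mg/kg i.p. in week 3. Nrf2 immunohistochemistry in striatum and SNpc, quantified as Nrf2-immunopositive density relative to total area; mean ± SD.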
# PC-12 [6] = experiment: Inhibition of H202-induced apoptosis in rat PC-12 cells assessed as necrotic cells at 50 uM after 24 hrs by Annexin-V-FITC/PI-staining based flow cytometric analysis (reference value: 0.33%); assay type: functional; design: scale not given: the % may be the effect or the level left
# In short: (§3)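 PC12 cells seeded 2 × 10⁵/well for 24 h, pretreated 24 h with 12.5, 25, 50 or 100 µM compound, then given fresh medium containing 650 µM H2O2. Harvested cells washed in binding buffer, stained 5 min with Annexin V-FITC/PI, analysed by flow cytometry.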
# PC-12 [7] = experiment: Inhibition of H202-induced apoptosis in rat PC-12 cells assessed as necrotic cells at 25 uM after 24 hrs by Annexin-V-FITC/PI-staining based flow cytometric analysis (reference value: 0.33%); assay type: functional; design: scale not given: the % may be the effect or the level left
# In short: as §3
# PC-12 [8] = experiment: Inhibition of H202-induced apoptosis in rat PC-12 cells assessed as viable cells at 100 uM after 24 hrs by Annexin-V-FITC/PI-staining based flow cytometric analysis (reference value: 52.01%); assay type: functional; settings: read-out: Activity
# In short: as §3
# Mus musculus [9] = experiment: Neuroprotective activity in lesioned C57BL/6 mouse model of Parkinson's disease assessed as increase in time spent on rotarod at 50 mg/kg, po administered for 2 week before MPTP stimulation by rotarod test; assay type: functional; settings: time 2 weeks
# In short: as §2
# PC-12 [10] = experiment: Cytoprotection activity against H2O2-induced rat PC12-shNrf2-2 cell assessed as cell viability at 12.5 to 100 uM pretreated for 24 hrs followed by H2O2 challenge and measured after 24 hrs by MTT assay; assay type: functional, cell-based; settings: dose 12.5-100 µM, time 48.0 hrs
# In short: as §1
# PC-12 [11] = experiment: Inhibition of H2O2-induced mitochondrial membrane potential loss in rat PC-12 cells pretreated for 24 hrs followed by H2O2 challenge and measured after 24 hrs by JC-1 staining based fluorescence microplate reader assay; settings: dose 12.5-50 µM, time 48.0 hrs
# Mus musculus [12] = experiment: Neuroprotective activity in lesioned C57BL/6 mouse model of Parkinson's disease assessed as assessed as reduction in climbing down time at 50 mg/kg, po administered for 2 week before MPTP stimulation by pole test; assay type: functional; settings: C57BL/6, po, 336 h, time 2 weeks
# In short: as §2
# PC-12 [13] = experiment: Inhibition of H202-induced apoptosis in rat PC-12 cells assessed as late apoptotic cells at 12.5 uM after 24 hrs by Annexin-V-FITC/PI-staining based flow cytometric analysis (reference value: 32.5%); assay type: functional; design: scale not given: the % may be the effect or the level left
# In short: as §3
# PC-12 [14] = experiment: Cytotoxicity against rat PC-12 cells assessed as increase LDH content in presence of H2O2 incubated at 50 to 100 uM for 24 hrs by Lactate dehydrogenase assay; assay type: cell-based; settings: pc-12, 24 h, dose 50-100 µM
# In short: (§4)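 PC12 cells seeded 1 × 10⁴/well for 24 h, pretreated with compound at several concentrations (12.5–100 µM range), then challenged with H2O2; LDH released into medium quantified as membrane-damage marker. Mean ± SD, three independent experiments.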
# Mus musculus [15] = experiment: Neuroprotective activity in lesioned C57BL/6 mouse model of Parkinson's disease assessed as assessed as reduction in climbing down time at 100 mg/kg, po administered for 2 week after MPTP stimulation by pole test; assay type: functional; settings: C57BL/6, po, 336 h, read-out: INH, time 2 weeks
# In short: as §2
# PC-12 [16] = experiment: Inhibition of H202-induced apoptosis in rat PC-12 cells assessed as necrotic cells at 100 uM after 24 hrs by Annexin-V-FITC/PI-staining based flow cytometric analysis (reference value: 0.33%); assay type: functional; design: scale not given: the % may be the effect or the level left
# In short: as §3
# PC-12 [17] = experiment: Neuroprotective activity against H2O2-induced cytotoxicity in rat PC-12 cells assessed as cell viability at 100 uM pretreated for 24 hrs followed by H2O2 challenge and measured after 24 hrs by MTT assay (reference value: 52.81 +/- 6%); assay type: functional, cell-based; settings: time 48.0 hrs
# PC-12 [18] = experiment: Neuroprotective activity against H202-induced cell damage in rat PC-12 cells assessed as decrease in LDH content incubated at 12.5 to 25 uM for 24 hrs by Lactate dehydrogenase assay; assay type: functional, cell-based; settings: dose 12.5-25 µM
# In short: as §4
# PC-12 [19] = experiment: Neuroprotective activity against H2O2-induced cytotoxicity in rat PC-12 cells assessed as cell viability at 12.5 uM pretreated for 24 hrs followed by H2O2 challenge and measured after 24 hrs by MTT assay (reference value: 52.81 +/- 6%); assay type: functional; settings: time 48 hrs, read-out: Activity
# Mus musculus [20] = experiment: Neuroprotective activity against lesioned C57BL/6 mouse model of Parkinson's disease assessed as increase in expression of HO-1 and NQO1 at 50 to 100 mg/kg , po administered for 2 week before MPTP stimulation by western blotting assays; assay type: functional, organism-based; settings: Brain, dose 50-100 mg/kg, time 2.0 weeks
compound,measurement,setting,value
COc1ccccc1/C=C/C=C/C(=O)N1CCCCC1,Activity,Mus musculus [1],74%
same,Activity,PC-12 [2],inactive
same,Activity,PC-12 [3],Active
same,inhibition in vivo at 100 mg/kg,Mus musculus [4],34.5%
same,Activity,Mus musculus [5],Active
same,Activity,PC-12 [6],0.26%
same,Activity,PC-12 [7],0.24%
same,viability at 100 µM,PC-12 [8],58%
same,Time,Mus musculus [9],253.7 s
same,Activity,PC-12 [10],inactive
same,inhibition,PC-12 [11],Dose-dependent effect
same,inhibition in vivo at 50 mg/kg,Mus musculus [12],38.1%
same,Activity,PC-12 [13],26.08%
same,Activity,PC-12 [14],Toxic
same,inhibition in vivo at 100 mg/kg,Mus musculus [15],20.6%
same,Activity,PC-12 [16],0.57%
same,Activity,PC-12 [17],Active
same,Activity,PC-12 [18],Active
same,viability at 12.5 µM,PC-12 [19],88.8%
same,Activity,Mus musculus [20],Active

# Reference: ChEMBL document CHEMBL4765320, “Identification and optimization of piperine analogues as neuroprotective agents for the treatment of Parkinson's disease via the activation of Nrf2/keap1 pathway” (Eur J Med Chem, 2020)
